Key:
[1] = test system: Bone; assay: Drug uptake in ICR mouse bone at 370 kBq/100 ul, iv at 10 mins by gamma-counting analysis; type: ADME, organism-based, Bone element; conditions: in vivo
Procedure, shortened: (§1)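 Male ICR mice (5 weeks, about 20 g) got 18F tracer in saline (370 KBq per 100 μL) via tail vein; n = 5 per time point, killed at 2, 10, 30, 60 min. Organs weighed and γ-counted; percent dose per gram wet tissue from comparison with diluted injectate aliquots.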

[2] = test system: Intestine; assay: Drug uptake in ICR mouse intestine assessed per organ at 370 kBq/100 ul, iv at 10 mins by gamma-counting analysis; type: ADME, organism-based; conditions: in vivo
Procedure, shortened: (§2)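 Male ICR mice (5 weeks, about 20 g) got 18F tracer in saline (370 KBq per 100 μL) via tail vein; n = 5 per time point, killed at 2, 10, 30, 60 min. Organs removed and γ-counted against diluted injectate; expressed as % injected dose per organ.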

[3] = test system: Liver; assay: Drug uptake in ICR mouse liver at 370 kBq/100 ul, iv at 2 mins by gamma-counting analysis; type: ADME, organism-based; conditions: in vivo; procedure, shortened: as §1
[4] = test system: Stomach; assay: Drug uptake in ICR mouse stomach assessed per organ at 370 kBq/100 ul, iv at 60 mins by gamma-counting analysis; type: ADME, organism-based; conditions: in vivo, 1 h
Procedure, shortened: (§3)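 Normal male ICR mice (5 weeks, about 20 g) received the ¹⁸F tracer in saline (370 KBq per 100 μL) by tail-vein injection. Groups of n = 5 were killed at 2, 10, 30 and 60 min. Organs were removed, weighed and γ-counted against diluted aliquots of the injectate, giving % dose per gram. Stomach and intestine were expressed per organ. The brain ratio is 2 min/60 min uptake. Values are mean ± SD.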

[5] = test system: Intestine; assay: Drug uptake in ICR mouse intestine assessed per organ at 370 kBq/100 ul, iv at 2 mins by gamma-counting analysis; type: ADME, organism-based; conditions: in vivo; procedure, shortened: as §2
[6] = test system: Heart; assay: Drug uptake in ICR mouse heart at 370 kBq/100 ul, iv at 60 mins by gamma-counting analysis; type: ADME, organism-based; conditions: in vivo, 1 h; procedure, shortened: as §1
[7] = test system: Lung; assay: Drug uptake in ICR mouse lung at 370 kBq/100 ul, iv at 10 mins by gamma-counting analysis; type: ADME, organism-based; conditions: in vivo; procedure, shortened: as §1
[8] = test system: Kidney; assay: Drug uptake in ICR mouse kidney at 370 kBq/100 ul, iv at 10 mins by gamma-counting analysis; type: ADME, organism-based; conditions: in vivo; procedure, shortened: as §1
[9] = Displacement of [125I]-IMPY from amyloid beta (1 to 42) fibrils after 2 hrs by gamma-counting analysis
Procedure, shortened: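 Competition binding with aggregated Aβ1-42 fibrils and [125I]IMPY (60000−100000 cpm/100 μL) in 0.05% BSA (1 mL total); inhibitors 10⁻⁴−10^−8.5 M in ethanol. Incubated 37 °C for 2 h, then GF/B vacuum filtration with PBS (0.02 M, pH 7.4) washes and γ counting. Three repeats; IC50 converted to Ki by Cheng−Prusoff.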

[10] = test system: Blood; assay: Drug uptake in ICR mouse blood at 370 kBq/100 ul, iv at 60 mins by gamma-counting analysis; type: ADME, organism-based; conditions: in vivo, 1 h; procedure, shortened: as §1
[11] = test system: Liver; assay: Drug uptake in ICR mouse liver at 370 kBq/100 ul, iv at 60 mins by gamma-counting analysis; type: ADME, organism-based; conditions: in vivo, 1 h; procedure, shortened: as §1
[12] = test system: Blood; assay: Drug uptake in ICR mouse blood at 370 kBq/100 ul, iv at 10 mins by gamma-counting analysis; type: ADME, organism-based; conditions: in vivo; procedure, shortened: as §1
[13] = test system: Stomach; assay: Drug uptake in ICR mouse stomach assessed per organ at 370 kBq/100 ul, iv at 30 mins by gamma-counting analysis; type: ADME, organism-based; conditions: in vivo, 0.5 h; procedure, shortened: as §2
[14] = test system: Blood; assay: Drug uptake in ICR mouse blood at 370 kBq/100 ul, iv at 2 mins by gamma-counting analysis; type: ADME, organism-based; conditions: in vivo; procedure, shortened: as §1
[15] = test system: Spleen; assay: Drug uptake in ICR mouse spleen at 370 kBq/100 ul, iv at 10 mins by gamma-counting analysis; type: ADME, organism-based; conditions: in vivo; procedure, shortened: as §1
[16] = test system: Brain; assay: Drug uptake in ICR mouse brain at 370 kBq/100 ul, iv at 2 mins by gamma-counting analysis; type: ADME, organism-based; conditions: in vivo; procedure, shortened: as §1
[17] = test system: Spleen; assay: Drug uptake in ICR mouse spleen at 370 kBq/100 ul, iv at 30 mins by gamma-counting analysis; type: ADME, organism-based; conditions: in vivo, 0.5 h; procedure, shortened: as §1
[18] = test system: Lung; assay: Drug uptake in ICR mouse lung at 370 kBq/100 ul, iv at 60 mins by gamma-counting analysis; type: ADME, organism-based; conditions: in vivo, 1 h; procedure, shortened: as §1
[19] = test system: Bone; assay: Drug uptake in ICR mouse bone at 370 kBq/100 ul, iv at 2 mins by gamma-counting analysis; type: ADME, organism-based, Bone element; conditions: in vivo; procedure, shortened: as §1
[20] = test system: Blood; assay: Drug uptake in ICR mouse blood at 370 kBq/100 ul, iv at 30 mins by gamma-counting analysis; type: ADME, organism-based; conditions: in vivo, 0.5 h; procedure, shortened: as §1
[21] = test system: Kidney; assay: Drug uptake in ICR mouse kidney at 370 kBq/100 ul, iv at 30 mins by gamma-counting analysis; type: ADME, organism-based; conditions: in vivo, 0.5 h; procedure, shortened: as §1
[22] = test system: Brain; assay: Drug uptake in ICR mouse brain at 370 kBq/100 ul, iv at 60 mins by gamma-counting analysis; type: ADME, organism-based; conditions: in vivo, 1 h; procedure, shortened: as §1
[23] = test system: Stomach; assay: Drug uptake in ICR mouse stomach assessed per organ at 370 kBq/100 ul, iv at 10 mins by gamma-counting analysis; type: ADME, organism-based; conditions: in vivo; procedure, shortened: as §2
[24] = test system: Intestine; assay: Drug uptake in ICR mouse intestine assessed per organ at 370 kBq/100 ul, iv at 60 mins by gamma-counting analysis; type: ADME, organism-based; conditions: in vivo, 1 h; procedure, shortened: as §2
[25] = test system: Liver; assay: Drug uptake in ICR mouse liver at 370 kBq/100 ul, iv at 30 mins by gamma-counting analysis; type: ADME, organism-based; conditions: in vivo, 0.5 h; procedure, shortened: as §1
[26] = test system: Brain; assay: Ratio of drug uptake in brain at 2 mins to drug uptake in brain at 60 mins in ICR mouse at 370 KBq/100 ul, iv; type: ADME, organism-based; conditions: in vivo; procedure, shortened: as §3
[27] = n-Octanol-PBS buffer partition coefficient, log D of the compound at 1.5 MBq after 3 mins at pH 7.4; type: physicochemical
Procedure, shortened: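 The tracer was partitioned between n-octanol and PBS by vortexing for 3 min at room temperature, then centrifuged for 5 min at 3000 rpm. Samples of the octanol (50 μL) and aqueous (500 μL) layers were counted. log D is the log of the octanol/PBS counts-per-gram ratio. The octanol layer was repartitioned until values were consistent. Measured in triplicate and repeated three times.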

[28] = test system: Intestine; assay: Drug uptake in ICR mouse intestine assessed per organ at 370 kBq/100 ul, iv at 30 mins by gamma-counting analysis; type: ADME, organism-based; conditions: in vivo, 0.5 h; procedure, shortened: as §2
[29] = test system: Bone; assay: Drug uptake in ICR mouse bone at 370 kBq/100 ul, iv at 60 mins by gamma-counting analysis; type: ADME, organism-based, Bone element; conditions: in vivo, 1 h; procedure, shortened: as §1
[30] = test system: Heart; assay: Drug uptake in ICR mouse heart at 370 kBq/100 ul, iv at 10 mins by gamma-counting analysis; type: ADME, organism-based; conditions: in vivo; procedure, shortened: as §1
[31] = test system: Brain; assay: Drug uptake in healthy human brain at 370 KBq/100 ul after 1 hr by autoradiographic analysis; type: ADME, tissue-based; conditions: in vitro
[32] = test system: Bone; assay: Drug uptake in ICR mouse bone at 370 kBq/100 ul, iv at 30 mins by gamma-counting analysis; type: ADME, organism-based, Bone element; conditions: in vivo, 0.5 h; procedure, shortened: as §1
[33] = test system: Heart; assay: Drug uptake in ICR mouse heart at 370 kBq/100 ul, iv at 2 mins by gamma-counting analysis; type: ADME, organism-based; conditions: in vivo; procedure, shortened: as §1
[34] = test system: Lung; assay: Drug uptake in ICR mouse lung at 370 kBq/100 ul, iv at 2 mins by gamma-counting analysis; type: ADME, organism-based; conditions: in vivo; procedure, shortened: as §1
[35] = test system: Spleen; assay: Drug uptake in ICR mouse spleen at 370 kBq/100 ul, iv at 2 mins by gamma-counting analysis; type: ADME, organism-based; conditions: in vivo; procedure, shortened: as §1
[36] = test system: Spleen; assay: Drug uptake in ICR mouse spleen at 370 kBq/100 ul, iv at 60 mins by gamma-counting analysis; type: ADME, organism-based; conditions: in vivo, 1 h; procedure, shortened: as §1
[37] = test system: Brain; assay: Drug uptake in ICR mouse brain at 370 kBq/100 ul, iv at 30 mins by gamma-counting analysis; type: ADME, organism-based; conditions: in vivo, 0.5 h; procedure, shortened: as §1
[38] = test system: Liver; assay: Drug uptake in ICR mouse liver at 370 kBq/100 ul, iv at 10 mins by gamma-counting analysis; type: ADME, organism-based; conditions: in vivo; procedure, shortened: as §1
[39] = test system: Stomach; assay: Drug uptake in ICR mouse stomach assessed per organ at 370 kBq/100 ul, iv at 2 mins by gamma-counting analysis; type: ADME, organism-based; conditions: in vivo; procedure, shortened: as §2
[40] = test system: Kidney; assay: Drug uptake in ICR mouse kidney at 370 kBq/100 ul, iv at 60 mins by gamma-counting analysis; type: ADME, organism-based; conditions: in vivo, 1 h; procedure, shortened: as §1
[41] = test system: Brain; assay: Drug uptake in wild type C57BL6 mouse brain at 370 KBq/100 ul after 1 hr by autoradiographic analysis; type: ADME, tissue-based; conditions: in vitro
Procedure, shortened: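 Paraffin brain sections from 12-month-old male control C57BL6 mice were deparaffinized through xylene and graded ethanol, then held in PBS (0.2 M, pH 7.4) for 30 min. They were incubated with the ¹⁸F tracer (370 KBq per 100 μL) for 1 h at room temperature. Sections were washed in 40% EtOH, rinsed with water for 1 min, dried, and exposed to a phosphor plate for 2 h. The same sections were then stained with thioflavin S.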

[42] = test system: Heart; assay: Drug uptake in ICR mouse heart at 370 kBq/100 ul, iv at 30 mins by gamma-counting analysis; type: ADME, organism-based; conditions: in vivo, 0.5 h; procedure, shortened: as §1
[43] = test system: Brain; assay: Drug uptake in ICR mouse brain at 370 kBq/100 ul, iv at 10 mins by gamma-counting analysis; type: ADME, organism-based; conditions: in vivo; procedure, shortened: as §1
[44] = test system: Kidney; assay: Drug uptake in ICR mouse kidney at 370 kBq/100 ul, iv at 2 mins by gamma-counting analysis; type: ADME, organism-based; conditions: in vivo; procedure, shortened: as §1
[45] = test system: Lung; assay: Drug uptake in ICR mouse lung at 370 kBq/100 ul, iv at 30 mins by gamma-counting analysis; type: ADME, organism-based; conditions: in vivo, 0.5 h; procedure, shortened: as §1

Compound: CNc1ccc(-c2nc3ccc(OCC[18F])cc3s2)cn1
- Drug uptake [1]: 2.43 % ID/g
- Drug uptake [2]: 11.15 %ID
- Drug uptake [3]: 10.4 % ID/g
- Drug uptake [4]: 3.67 %ID
- Drug uptake [5]: 12.06 %ID
- Drug uptake [6]: 3.7 % ID/g
- Drug uptake [7]: 3.02 % ID/g
- Drug uptake [8]: 4.42 % ID/g
- Ki [9]: 0.0101 µM
- Drug uptake [10]: 4.45 % ID/g
- Drug uptake [11]: 3.06 % ID/g
- Drug uptake [12]: 3.94 % ID/g
- Drug uptake [13]: 4.63 %ID
- Drug uptake [14]: 4.31 % ID/g
- Drug uptake [15]: 3.29 % ID/g
- Drug uptake [16]: 7.87 % ID/g
- Drug uptake [17]: 2.87 % ID/g
- Drug uptake [18]: 2.72 % ID/g
- Drug uptake [19]: 2.04 % ID/g
- Drug uptake [20]: 4.45 % ID/g
- Drug uptake [21]: 3.62 % ID/g
- Drug uptake [22]: 2.83 % ID/g
- Drug uptake [23]: 5.61 %ID
- Drug uptake [24]: 19 %ID
- Drug uptake [25]: 4.28 % ID/g
- Ratio [26]: 2.78
- logD at 0.05 h [27]: 3.59
- Drug uptake [28]: 25.23 %ID
- Drug uptake [29]: 6.7 % ID/g
- Drug uptake [30]: 3.11 % ID/g
- Drug uptake [31]: Not Active
- Drug uptake [32]: 3.77 % ID/g
- Drug uptake [33]: 5.59 % ID/g
- Drug uptake [34]: 5.85 % ID/g
- Drug uptake [35]: 4.52 % ID/g
- Drug uptake [36]: 2.86 % ID/g
- Drug uptake [37]: 3.38 % ID/g
- Drug uptake [38]: 5.94 % ID/g
- Drug uptake [39]: 3.61 %ID
- Drug uptake [40]: 3.45 % ID/g
- Drug uptake [41]: Not Active
- Drug uptake [42]: 3.33 % ID/g
- Drug uptake [43]: 4.54 % ID/g
- Drug uptake [44]: 9.57 % ID/g
- Drug uptake [45]: 3.57 % ID/g

Reference: ChEMBL document CHEMBL2177098, “Synthesis and evaluation of novel ¹⁸F labeled 2-pyridinylbenzoxazole and 2-pyridinylbenzothiazole derivatives as ligands for positron emission tomography (PET) imaging of β-amyloid plaques” (J Med Chem, 2012)
